Test results as given in ChEMBL document CHEMBL1155443, “Synthesis and evaluation of alpha-halogenated analogues of 3-(acetylhydroxyamino)propylphosphonic acid (FR900098) as antimalarials” (J Med Chem, 2010).
Calls of active or inactive are those of the source. No cut-off for these calls is given here.

What was measured:
Plasmodium berghei [1] = assay: Antiplasmodial activity against Plasmodium berghei ANKA infected in mice (Mus musculus) assessed as mice (Mus musculus) survival at 50 mg/kg, intraperitoneal for 5 consecutive days measured on day 14 post parasitic infection; format: functional, organism-based; parameters: dose 50 mg/kg
Outline: (§1)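 P. berghei GFP ANKA acute mouse model. Drug was given intraperitoneally once daily for 5 consecutive days, alongside vehicle-treated infected controls. Mice were watched for clinical and adverse signs and euthanized for welfare if signs became very severe. Surviving animals were counted per group on days 7, 11, 14 and 25, and mean survival time was calculated.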

Plasmodium berghei [2] = assay: Antiplasmodial activity against Plasmodium berghei ANKA infected in mice (Mus musculus) assessed as mean survival time at 50 mg/kg, intraperitoneal for 5 consecutive days; format: functional
Outline: (§2)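 P. berghei (GFP ANKA strain) acute mouse model; intraperitoneal dosing for 5 consecutive days (test compounds 50 mg/kg, chloroquine reference 10 mg/kg). Parasitaemia measured by flow cytometry (10 μL blood in 2000 μL PBS) on days 4, 7 and 14 in survivors, expressed as % reduction versus vehicle-treated infected controls. Survivors counted on days 7, 11, 14 and 25; mean survival time calculated.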

Plasmodium falciparum [3] = assay: Antiplasmodial activity against Plasmodium falciparum K1 by micro dilution assay; format: functional, organism-based
Outline: (§3)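 Intraerythrocytic P. falciparum, strains GHA and K1, in a microdilution assay; tested in duplicate.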

Plasmodium berghei [4] = assay: Antiplasmodial activity against Plasmodium berghei ANKA infected in mice (Mus musculus) assessed as suppression of parasitaemia at 50 mg/kg, intraperitoneal for 5 consecutive days measured on day 4 post parasitic infection; format: functional; conditions: ip, 96 h; outline: as §2
Plasmodium berghei [5] = assay: Antiplasmodial activity against Plasmodium berghei ANKA infected in mice (Mus musculus) assessed as mice (Mus musculus) survival at 50 mg/kg, intraperitoneal for 5 consecutive days measured on day 25 post parasitic infection; format: functional, organism-based; parameters: dose 50 mg/kg; outline: as §2
Plasmodium berghei [6] = assay: Antiplasmodial activity against Plasmodium berghei ANKA infected in mice (Mus musculus) assessed as mice (Mus musculus) survival at 50 mg/kg, intraperitoneal for 5 consecutive days measured on day 11 post parasitic infection; format: functional, organism-based; parameters: dose 50 mg/kg; outline: as §1
Plasmodium falciparum [7] = assay: Antiplasmodial activity against Plasmodium falciparum Ghana by micro dilution assay; format: functional, organism-based; outline: as §3
Plasmodium berghei [8] = assay: Antiplasmodial activity against Plasmodium berghei ANKA infected in mice (Mus musculus) assessed as suppression of parasitaemia at 50 mg/kg, intraperitoneal for 5 consecutive days measured on day 7 post parasitic infection; format: functional; conditions: ip, 168 h; outline: as §2
Plasmodium falciparum [9] = assay: Ratio of fosmidomycin IC50 to compound IC50 for Plasmodium falciparum K1; format: functional
Plasmodium berghei [10] = assay: Antiplasmodial activity against Plasmodium berghei ANKA infected in mice (Mus musculus) assessed as suppression of parasitaemia at 50 mg/kg, intraperitoneal for 5 consecutive days measured on day 14 post parasitic infection; format: functional; conditions: ip, 336 h; outline: as §2
[11] = Dissociation constant, pKa by NMR titration assay; format: physicochemical
Outline: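 The ³¹P NMR chemical shift was recorded across a range of pH values and plotted against pH. Each pKa was taken as the pH at the inflection point of the titration curve, with the second pKa the value of interest.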

Plasmodium berghei [12] = assay: Antiplasmodial activity against Plasmodium berghei ANKA infected in mice (Mus musculus) assessed as mice (Mus musculus) survival at 50 mg/kg, intraperitoneal for 5 consecutive days measured on day 7 post parasitic infection; format: functional, organism-based; parameters: dose 50 mg/kg; outline: as §2
Plasmodium berghei [13] = assay: Antiplasmodial activity against Plasmodium berghei ANKA infected in mice (Mus musculus) assessed as mice (Mus musculus) survival at 10 mg/kg, intraperitoneal for 5 consecutive days measured on day 7 post parasitic infection; format: functional, organism-based; parameters: dose 10 mg/kg; outline: as §1
Plasmodium berghei [14] = assay: Antiplasmodial activity against Plasmodium berghei ANKA infected in mice (Mus musculus) assessed as mice (Mus musculus) survival at 10 mg/kg, intraperitoneal for 5 consecutive days measured on day 11 post parasitic infection; format: functional, organism-based; parameters: dose 10 mg/kg; outline: as §1
Plasmodium berghei [15] = assay: Antiplasmodial activity against Plasmodium berghei ANKA infected in mice (Mus musculus) assessed as suppression of parasitaemia at 10 mg/kg, intraperitoneal for 5 consecutive days measured on day 4 post parasitic infection; conditions: ip, 96 h, read-out: INH
Plasmodium berghei [16] = assay: Antiplasmodial activity against Plasmodium berghei ANKA infected in mice (Mus musculus) assessed as mean survival time at 10 mg/kg, intraperitoneal for 5 consecutive days; format: functional; outline: as §2
Plasmodium berghei [17] = assay: Antiplasmodial activity against Plasmodium berghei ANKA infected in mice (Mus musculus) assessed as mice (Mus musculus) survival at 10 mg/kg, intraperitoneal for 5 consecutive days measured on day 14 post parasitic infection; format: functional, organism-based; parameters: dose 10 mg/kg; outline: as §1

For `O=CN(O)CCC(c1ccc(Cl)c(Cl)c1)P(=O)(O)O` (stereo not drawn), the Activity (Plasmodium berghei [1]) was “inactive”, the MST (Plasmodium berghei [2]) was 7 days and the IC50 (Plasmodium falciparum [3]) was 160 nM. The inhibition in vivo at 50 mg/kg (Plasmodium berghei [4]) was 46%, the Activity (Plasmodium berghei [5]) was “inactive” and the Activity (Plasmodium berghei [6]) was “inactive”. It also gave an IC50 (Plasmodium falciparum [7]) of 600 nM.

`CN(O)C(=O)CCC(F)P(=O)(O)O.N.N` (racemic) gave an inhibition in vivo at 50 mg/kg (Plasmodium berghei [8]) of 42%, an MST (Plasmodium berghei [2]) of 11.7 days and an IC50 (Plasmodium falciparum [3]) of 310 nM. The “Ratio IC50” value (Plasmodium falciparum [9]) was 5, the inhibition in vivo at 50 mg/kg (Plasmodium berghei [10]) was 41% and the inhibition in vivo at 50 mg/kg (Plasmodium berghei [4]) was 85%. For the same molecule, the Activity (Plasmodium berghei [5]) was “inactive” and the IC50 (Plasmodium falciparum [7]) was 730 nM.

With `CC(=O)N(O)CCC(Cl)P(=O)(O)O.N.N` (racemic) the IC50 (Plasmodium falciparum [3]) was 300 nM, the “Ratio IC50” value (Plasmodium falciparum [9]) was 5 and the pKa [11] was no more than 6. The IC50 (Plasmodium falciparum [7]) was 820 nM.

With `CC(=O)N(O)CCC(F)P(=O)(O)O.N.N` (racemic) the Activity (Plasmodium berghei [12]) was “Active”, the inhibition in vivo at 50 mg/kg (Plasmodium berghei [8]) was 62% and the MST (Plasmodium berghei [2]) was 15.8 days. The IC50 (Plasmodium falciparum [3]) was 290 nM, the “Ratio IC50” value (Plasmodium falciparum [9]) was 5 and the inhibition in vivo at 50 mg/kg (Plasmodium berghei [10]) was 32%. The inhibition in vivo at 50 mg/kg (Plasmodium berghei [4]) was 88%, the Activity (Plasmodium berghei [5]) was “inactive” and the pKa [11] was no more than 6. For the same molecule, the IC50 (Plasmodium falciparum [7]) was 700 nM.

With `CCN(CC)CCCC(C)Nc1ccnc2cc(Cl)ccc12` (stereo not drawn) [CHLOROQUINE] the Activity (Plasmodium berghei [13]) was “Active”, the Activity (Plasmodium berghei [14]) was “Active” and the inhibition in vivo at 10 mg/kg (Plasmodium berghei [15]) was 100%. For the same molecule, the MST (Plasmodium berghei [16]) was 20.7 days and the Activity (Plasmodium berghei [17]) was “Active”.

In the case of `O=CN(O)CCCP(=O)(O)O` [FOSMIDOMYCIN], the Activity (Plasmodium berghei [12]) is reported as “Active”, the MST (Plasmodium berghei [2]) is reported as 11.5 days and the IC50 (Plasmodium falciparum [3]) is reported as 1730 nM. It also gave an inhibition in vivo at 50 mg/kg (Plasmodium berghei [4]) of 82%.

In the case of `CC(=O)N(O)CCCP(=O)(O)O` [FR-900098], the Activity (Plasmodium berghei [12]) is reported as “Active”, the MST (Plasmodium berghei [2]) is reported as 10.8 days and the IC50 (Plasmodium falciparum [3]) is reported as 420 nM. For the same molecule, the inhibition in vivo at 50 mg/kg (Plasmodium berghei [4]) was 93% and the pKa [11] was 7.35.
